ChEMBL document CHEMBL2046324, “Synthesis and biological evaluation of 1-arylsulfonyl-5-(N-hydroxyacrylamide)indoles as potent histone deacetylase inhibitors with antitumor activity in vivo” (J Med Chem, 2012)

Legend:
[1] = cells; assay type: functional, Hep 3B2; settings: Homo sapiens, Hep3B, 48 h
[2] = molecular target: Histone deacetylase; assay: Inhibition of HDAC in human HeLa cell nuclear extract after 30 mins by fluorescence microplate reader; assay type: protein assay
[3] = system: MDA-MB-231; assay: cells; assay type: functional; settings: Homo sapiens, MDA-MB-231, 48 h
[4] = molecular target: Histone deacetylase 2 (Homo sapiens, UniProt Q92769); assay: Inhibition of human recombinant HDAC2 after 30 mins by fluorometric assay
[5] = system: A549; assay: Growth inhibition of human A549 cells after 48 hrs by SRB assay; assay type: functional; settings: Homo sapiens, A549, 48 h
Summary of the method: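 A549 cells were grown in RPMI 1640 with 10% FBS and 2 mM glutamine at 37 °C in 5% CO₂, then seeded in medium with 5% FBS. A 24 h TCA-fixed plate gave T₀. Cells were exposed to compound or DMSO for 48 h, fixed with 10% TCA and stained with 0.4% SRB; bound dye was solubilized in 10 mM Tris and read at 515 nm. GI₅₀ was the concentration halving net protein increase. At least three independent experiments.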

[6] = system: PC-3; assay: cells; assay type: functional; settings: Homo sapiens, PC-3, 48 h
[7] = molecular target: T1, Protein deacetylase HDAC6 (Homo sapiens, UniProt Q9UBN7); assay: Inhibition of human recombinant HDAC6 after 30 mins by fluorometric assay
T1 sequence (Q9UBN7 whole entry): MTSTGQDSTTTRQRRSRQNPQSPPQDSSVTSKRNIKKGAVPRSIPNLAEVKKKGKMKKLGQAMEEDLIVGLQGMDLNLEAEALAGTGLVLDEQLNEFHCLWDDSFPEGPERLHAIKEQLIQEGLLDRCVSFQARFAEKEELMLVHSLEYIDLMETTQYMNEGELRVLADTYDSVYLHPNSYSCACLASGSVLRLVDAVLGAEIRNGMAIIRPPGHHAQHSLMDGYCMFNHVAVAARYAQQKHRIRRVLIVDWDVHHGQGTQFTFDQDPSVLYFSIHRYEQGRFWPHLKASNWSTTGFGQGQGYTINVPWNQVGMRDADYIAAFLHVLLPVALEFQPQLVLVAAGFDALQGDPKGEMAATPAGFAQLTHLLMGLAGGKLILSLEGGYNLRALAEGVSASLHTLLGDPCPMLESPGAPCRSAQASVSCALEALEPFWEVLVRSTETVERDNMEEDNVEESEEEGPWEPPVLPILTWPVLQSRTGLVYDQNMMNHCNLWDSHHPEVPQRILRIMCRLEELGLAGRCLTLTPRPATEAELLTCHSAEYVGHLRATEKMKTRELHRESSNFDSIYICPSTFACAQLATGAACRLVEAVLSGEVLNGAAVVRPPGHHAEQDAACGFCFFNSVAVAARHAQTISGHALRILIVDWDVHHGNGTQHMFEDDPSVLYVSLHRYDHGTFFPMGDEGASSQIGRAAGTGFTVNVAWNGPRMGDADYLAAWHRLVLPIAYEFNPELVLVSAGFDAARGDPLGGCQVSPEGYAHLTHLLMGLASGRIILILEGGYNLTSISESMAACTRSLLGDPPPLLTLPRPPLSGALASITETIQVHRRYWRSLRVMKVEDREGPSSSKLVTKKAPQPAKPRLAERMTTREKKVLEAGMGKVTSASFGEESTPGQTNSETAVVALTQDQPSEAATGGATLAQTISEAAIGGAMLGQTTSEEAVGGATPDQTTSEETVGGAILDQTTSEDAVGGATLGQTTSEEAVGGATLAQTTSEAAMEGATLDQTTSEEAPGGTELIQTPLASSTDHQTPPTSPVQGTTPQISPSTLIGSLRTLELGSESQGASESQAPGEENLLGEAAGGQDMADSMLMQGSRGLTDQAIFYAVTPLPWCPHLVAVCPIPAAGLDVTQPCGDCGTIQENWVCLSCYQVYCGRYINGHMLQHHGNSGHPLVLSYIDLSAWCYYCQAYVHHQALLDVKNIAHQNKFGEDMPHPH

[8] = molecular target: Histone deacetylase 1 (Homo sapiens, UniProt Q13547); assay: Inhibition of human recombinant HDAC1 after 30 mins by fluorometric assay
Sequence of Histone deacetylase 1 (Q13547 whole entry): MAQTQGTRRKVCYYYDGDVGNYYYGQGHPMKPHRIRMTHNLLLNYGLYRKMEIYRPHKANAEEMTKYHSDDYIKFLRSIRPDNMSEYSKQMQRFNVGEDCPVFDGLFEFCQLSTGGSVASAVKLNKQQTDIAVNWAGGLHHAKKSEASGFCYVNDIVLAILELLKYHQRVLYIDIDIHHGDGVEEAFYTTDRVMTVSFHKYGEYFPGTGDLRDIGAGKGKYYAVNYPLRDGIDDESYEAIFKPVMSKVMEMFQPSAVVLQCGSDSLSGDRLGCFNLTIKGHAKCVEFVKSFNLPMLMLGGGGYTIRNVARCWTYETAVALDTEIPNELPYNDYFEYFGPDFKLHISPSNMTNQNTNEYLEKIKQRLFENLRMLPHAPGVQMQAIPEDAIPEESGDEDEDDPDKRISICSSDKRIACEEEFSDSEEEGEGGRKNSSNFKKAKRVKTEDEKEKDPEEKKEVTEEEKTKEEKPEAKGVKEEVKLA

Sequence of Histone deacetylase 2 (Q92769 whole entry): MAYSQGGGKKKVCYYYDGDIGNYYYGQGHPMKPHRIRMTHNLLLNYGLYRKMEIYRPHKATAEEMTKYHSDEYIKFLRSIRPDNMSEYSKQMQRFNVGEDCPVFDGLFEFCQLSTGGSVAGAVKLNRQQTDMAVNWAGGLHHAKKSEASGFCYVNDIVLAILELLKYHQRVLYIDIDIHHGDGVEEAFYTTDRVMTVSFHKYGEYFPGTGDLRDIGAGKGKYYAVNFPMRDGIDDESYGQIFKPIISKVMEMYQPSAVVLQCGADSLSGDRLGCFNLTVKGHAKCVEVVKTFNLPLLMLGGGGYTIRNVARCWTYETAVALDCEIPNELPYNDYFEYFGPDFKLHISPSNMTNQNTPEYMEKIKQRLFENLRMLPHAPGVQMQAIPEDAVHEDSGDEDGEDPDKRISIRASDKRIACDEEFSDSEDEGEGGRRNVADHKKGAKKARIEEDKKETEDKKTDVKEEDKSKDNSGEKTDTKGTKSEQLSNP

IC50 [2]: 16.8 nM | GI50 [3]: 660 nM | IC50 [4]: 199 nM | GI50 [5]: 750 nM | GI50 [6]: 390 nM | IC50 [7]: 59.2 nM | IC50 [8]: 33.2 nM
SMILES: O=C(/C=C/c1ccc2c(ccn2S(=O)(=O)c2ccc(F)cc2)c1)NO
GI50 [1]: 640 nM
